Calls of active or inactive are those of the source. The calls are words filed in the database; no cut-off is given here.
Assays:
[1] = Inhibition of protein phosphatase 1
Homo sapiens = species on record: Homo sapiens; assay: Binding affinity to cysteine-269 residue of human protein phosphatase 2A catalytic subunit at 0.6 uM after 2 hrs by MALDI-TOF MS analysis
In short: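 Purified PP2A (0.5 unit) incubated with or without ligand at 0.6 in 25 mM Tris-HCl, 137 mM NaCl, pH 7.5, 30 °C, 2 h. Samples boiled in SDS loading buffer with DTT and run on 10% gel. PP2Ac band reduced with DTT, alkylated with acrylamide and trypsin-digested. Peptide masses (MALDI-TOF MS) compared with native PP2Ac to find the adduct-bearing fragment.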

[2] = Inhibition of protein phosphatase 2A

For `C[C@@](O)(/C=C/[C@H]1CC=CC(=O)O1)[C@@H](C[C@@H](O)\C=C/C=C\C=C\CO)OP(=O)(O)O` [FOSTRIECIN], the IC50 [1] was 45 µM, the Activity (Homo sapiens) was “Active” and the IC50 [2] was 0.0015 µM.
